# Data: ChEMBL document CHEMBL1129933, “Tyrosine kinase inhibitors. 6. Structure-activity relationships among N- and 3-substituted 2,2'-diselenobis(1H-indoles) for inhibition of protein tyrosine kinases and comparative in vitro and in vivo studies against selected sulfur congeners” (J Med Chem, 1997)
# Columns and labels:
# A-431 [1] = assay: In vivo activity against human A431 epidermoid xenograft, weight change after 9 mg/kg sc dose for 1-27 days; type: functional, organism-based; set-up: dose 9 mg/kg
# Summary of the method: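 Nude mice (NCr nu/nu, 18-22 g) bearing sc A431 fragments in the right axilla (day 0) received continuous sc infusion from an Alzet miniosmotic pump implanted under ketamine-xylazine. Pumps were removed or replaced under lidocaine-epinephrine for longer therapy, in 7-day and 27-day studies. Daily dose was the maximum deliverable without significant precipitation. Weight change was taken as the maximum treatment-related loss.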
# [2] = Inhibition of protein synthesis; type: functional
# Summary of the method: (§1)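 Log-phase cells were drug-treated for 2 h, then exposed for 2 h to 1 µM [methyl-3H]thymidine (DNA), [5-3H]uridine (RNA) or (S)-[4,5-3H]leucine (protein), each at 1 µCi/nmol. Cells were trypsinized into ice-cold 15% TCA, and precipitates were collected on glass-fibre filters, washed, and counted by scintillation.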
# B16 [3] = assay: In vivo activity against murine B16 melanoma, net cell kill at 0.75 mg/kg administered intraperitoneally at 4 hour intervals 3x a day for 9 days; type: functional, Mus musculus; settings: route intraperitoneal
# Summary of the method: (§2)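 Tumors were passaged in C57BL/6 mice; B6C3F1 mice (18-22 g, randomized) were implanted on day 0 ip with counted tumor cells or sc with fragments. Dosing was ip bolus, daily or q4h ×3 daily, by average cage weight. Vehicle was distilled H2O or 10% DMA in 50 mM lactic acid buffer, pH 4.0. Net cell kill = log reduction in tumor burden between first and last treatments.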
# A-431 [4] = assay: In vivo activity against human A431 epidermoid xenograft, tumor growth delay (T-C) at 9 mg/kg administered subcutaneously for 1-27 days; settings: route subcutaneous
# B16 [5] = assay: In vivo activity against murine B16 melanoma, weight change after 3.0 mg/kg i.p. dose for 9 days; type: functional, Mus musculus; settings: route intraperitoneal
# Summary of the method: (§3)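 Murine tumours were maintained by serial transplantation (~30 mg fragments every 2 weeks): B16 in C57BL/6 and colon 26 in BALB/c. They were tested in F1 hosts, B6C3F1 for B16 and CD2F1 for colon 26, weighing 18-22 g. Treatment was ip daily or q4h ×3 for 9 days. Weight change was the difference between mean group weights on the last and first treatment days, from life-span assays.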
# Colon 26 = assay: In vivo activity against murine colon 26, net cell kill at 0.75 mg/kg ip dose at 4 hour intervals 3x a day for 9 days; type: functional, Mus musculus; settings: route intraperitoneal
# Summary of the method: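 Colon 26 was passaged in BALB/c mice; tested in CD2F1 mice (18-22 g, randomized) implanted on day 0 ip with counted cells or sc with fragments. Dosing was ip bolus, daily or q4h ×3 daily, by average cage weight. Vehicle was distilled H2O or 10% DMA in 50 mM lactic acid, pH 4.0. Net cell kill = log tumor-burden reduction between first and last treatments.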
# [6] = molecular target: Fibroblast growth factor receptor (Mus musculus, UniProt P21803+Q03142+P16092+Q61851); assay: Inhibition of fibroblast growth factor (bFGF)-mediated autophosphorylation of FGF-R in Swiss 3T3 mouse fibroblasts; type: functional
# Summary of the method: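 Swiss 3T3 fibroblasts were treated 2 h with a range of compound concentrations, then stimulated for 5 min with growth factor (bFGF). Receptor tyrosine phosphorylation was read by extraction and western blotting.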
# C6 [7] = assay: In vivo activity against C6 glioma xenograft, tumor growth delay (T-C, days) at 5 mg/kg ip dose for 9 days; settings: route intraperitoneal
# C6 [8] = assay: In vivo activity against C6 glioma xenograft, weight change after 5 mg/kg ip dose for 9 days; type: functional, organism-based; set-up: dose 5 mg/kg
# Summary of the method: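 Nude mice (NCr nu/nu, 18-22 g) implanted sc in the right axilla with serially passaged C6 glioma fragments on day 0, randomized, and dosed ip by bolus on days 1-9 based on average cage weight. Vehicle was distilled H2O or 10% DMA in 50 mM lactic acid buffer, pH 4.0, depending on compound. Weight change was taken as the maximum treatment-related weight loss.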
# MCF7 = assay: In vivo activity against human MCF-7 xenograft, weight change after 3.0 mg/kg ip dose at 4 hour intervals 3x a day for 5-11 days; type: functional, organism-based; set-up: dose 3 mg/kg
# Summary of the method: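 MCF-7 breast carcinoma xenografts were serially passaged in nude mice (NCr nu/nu) and implanted in randomized 18-22 g mice on day 0. Dosing was ip bolus, either daily or q4h ×3 daily, with vehicle of distilled H2O or 10% DMA in 50 mM lactic acid buffer, pH 4.0. Weight change was taken as the maximum treatment-related loss.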
# B16 [9] = assay: In vivo activity against murine B16 melanoma, percent treated/control tumor mass at 0.75 mg/kg ip dose at 4 hour intervals 3x a day for 9 days; type: functional, Mus musculus; settings: route intraperitoneal; summary of the method: as §3
# M5076 = assay: In vivo activity against murine M5076 sarcoma, net cell kill at 3.0 mg/kg ip dose at 4 hour intervals 3x per day for 9 days; type: functional, Mus musculus; settings: route intraperitoneal; summary of the method: as §2
# A-431 [10] = assay: In vivo activity against human A431 epidermoid xenograft, net cell kill at 10 mg/kg administered subcutaneously for 9-15 days; type: functional; settings: route subcutaneous
# Summary of the method: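 Nude mice (NCr nu/nu), 18-22 g, randomized, implanted sc in the right axilla with serially passaged A431 tumor fragments on day 0. Dosing was by ip bolus or continuous sc Alzet miniosmotic pump infusion, by average cage weight. Vehicle was distilled H2O or 10% DMA in 50 mM lactic acid buffer, pH 4.0, depending on compound. Net cell kill = net log reduction in tumor burden between first and last treatments.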
# [11] = Inhibition of RNA synthesis; type: functional; summary of the method: as §1
smiles,measurement,setting,value
NC(Cc1c(SSc2[nH]c3ccccc3c2CC(N)C(=O)NCc2ccccc2)[nH]c2ccccc12)C(=O)NCc1ccccc1 (centres undefined),Weight change,A-431 [1],Weight gain
same,IC50,[2],600 nM
same,Net cell kill,B16 [3],-1.3 log10
same,T-C,A-431 [4],1 days
same,Weight change,B16 [5],1.4 g
same,Net cell kill,Colon 26,-0.2 log10
same,IC50,[6],2300 nM
same,T-C,C6 [7],0 days
same,Weight change,C6 [8],Weight gain
same,Weight change,MCF7,Weight gain
same,T/C,B16 [9],99%
same,Net cell kill,M5076,-0.8 log10
same,Net cell kill,A-431 [10],-0.2 log10
same,IC50,[11],2000 nM
